This note sets out measurements from ChEMBL document CHEMBL1134666, “Design, synthesis, and biological evaluation of novel nucleoside and nucleotide analogues as agents against DNA viruses and/or retroviruses” (J Med Chem, 2001).

Assay [1] concerns the target T1, Adenosine deaminase (Bos taurus, UniProt P56658).
T1 sequence (P56658 whole entry): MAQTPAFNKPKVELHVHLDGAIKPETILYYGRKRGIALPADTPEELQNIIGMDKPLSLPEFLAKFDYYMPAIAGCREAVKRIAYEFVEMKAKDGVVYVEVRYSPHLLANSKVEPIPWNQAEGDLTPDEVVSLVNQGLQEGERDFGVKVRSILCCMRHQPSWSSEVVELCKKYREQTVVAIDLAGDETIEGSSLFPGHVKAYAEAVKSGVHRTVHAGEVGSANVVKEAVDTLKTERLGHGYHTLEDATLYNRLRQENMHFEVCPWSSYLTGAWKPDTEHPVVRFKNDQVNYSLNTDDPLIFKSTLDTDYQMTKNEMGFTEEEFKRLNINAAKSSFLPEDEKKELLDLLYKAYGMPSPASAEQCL
Description: Inhibitory activity against adenosine deaminase. The method, boiled down:
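Calf mucosal adenosine deaminase. Ki determined by the Kaplan method, with ara-A as substrate and the test compound added to the substrate solutions.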

Assay [2] deals with CCRF-CEM. Description: Cellular toxic effect was determined in CEM cells. The class given is functional, cell-based. The conditions noted are these: Homo sapiens.
Assay [3] is described as follows: Inhibitory effects on HSV-1 induced mortality in NMRI mice upon (ip) administration at a dose of 150 mk/kg/day. The class given is functional, Human alphaherpesvirus 1. The method, boiled down:
(§1)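 Two-week-old NMRI mice (~7 g, 15-20 per group) were infected ip with 4 × 10⁴ units HSV-1 (KOS). Compound was given ip once daily for 6 consecutive days starting 4 h postinfection; controls received saline. Mean day of symptom onset and of death were recorded, with % symptom-free and % surviving at day 21, when the experiment ended.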

Assay [4] in a line: Inhibitory effects on HSV-1 induced mortality in NMRI mice upon (ip) administration at a dose of 250 mk/kg/day. The class given is functional, Human alphaherpesvirus 1. The method, boiled down: as §1
Assay [5] concerns Human immunodeficiency virus 1. The assay can be described thus: Inhibition of cytopathogenicity against human HIV-1(IIIB) in MT-4 cells. The class given is functional, organism-based. The conditions noted are these: Human immunodeficiency virus 1, MT4. A general note: Damage to the host cells serves as the signal in cytopathic effect assays.
Assay [6] in a line: Inhibitory effects on HSV-1 induced mortality in NMRI mice upon (ip) administration at a dose of 100 mk/kg/day. The class given is functional, Human alphaherpesvirus 1. The method, boiled down: as §1
For assay [7], the system named is Human immunodeficiency virus 2. The assay can be described thus: Inhibition of cytopathogenicity against human HIV-2(LAV-2) in MT-4 cells. The class given is functional, organism-based. As to conditions: Human immunodeficiency virus 2, MT4.
The test system of assay [8] is MT4. Description: Cellular toxic effect was determined in MT-4 cells. As to conditions: Homo sapiens. The class given is functional, cell-based.
Assay [9] deals with Moloney murine sarcoma virus. The assay can be described thus: Inhibition of virus-induced cytopathogenicity against moloney murine sarcoma virus(MSV)in CEM cells in cell protection assay. The class given is functional, organism-based. As to conditions: CCRF-CEM. Put shortly:
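Cell-protection assay with Moloney murine sarcoma virus in CEM cells; inhibition of virus-induced cytopathogenicity measured and IC50 derived by linear regression from the average of duplicate determinations.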

Assay [10] in a line: Inhibitory effect on HSV-1 induced mortality in NMRI mice upon (ip) administration at a dose of 150 mk/kg/day. The class given is functional, Human alphaherpesvirus 1. The method, boiled down:
as §1

The nature of assay [11]: Inhibitory effect on HSV-1 induced mortality in NMRI mice upon (ip) administration at a dose of 250 mk/kg/day. The class given is functional, Human alphaherpesvirus 1. The method, boiled down:
as §1

The subject of assay [12] is Vero. Description: Maximum velocity constant of the rate of phosphorylation was determined against Vero cell thymidine kinase. The class given is functional, Chlorocebus sabaeus.
The nature of assay [13]: Inhibitory effect on HSV-1 induced mortality in NMRI mice upon (ip) administration at a dose of 100 mk/kg/day. The class given is functional, Human alphaherpesvirus 1. The method, boiled down:
as §1

For assay [14], the system named is Vero. The assay can be described thus: Maximum velocity constant of the rate of phosphorylation was determined n the presence of Vero cell thymidine kinase. The class given is functional, Chlorocebus sabaeus.

In brackets after ≈: the same amount, converted by molar mass.

In [1], `COC1=C(OC)/C(=C/COP(=O)(O)COCCn2cnc3c(N)ncnc32)OC1=O` yielded a Ki greater than 800 µM. The IC50 in assay [2] came to 280 µg/mL (≈ 634 µM); in [5], 1.4 µg/mL (≈ 3.17 µM); in assay [7] it was 1 µg/mL (≈ 2.27 µM); in assay [8] it was 265 µg/mL (≈ 600 µM); in assay [9], 0.93 µg/mL (≈ 2.11 µM). Moreover, the Animal death in [3], in assay [4] and in [6] was greater than 21% each time. Also, the Symptom initiation in assay [3], in assay [4] and in [6] was greater than 21% each time.

For `COC1=C(OC)/C(=C/COP(=O)(O)COCCn2cnc3c(O)nc(N)nc32)OC1=O`, the IC50 in assay [2] was 13 µg/mL (≈ 28.4 µM); in assay [5], 6 µg/mL (≈ 13.1 µM); in [7], 7.1 µg/mL (≈ 15.5 µM); in assay [8], 14 µg/mL (≈ 30.6 µM); in assay [9] it was 0.02 µg/mL (≈ 0.0437 µM).

For `Nc1ncnc2ncn(CCOCP(=O)(O)O)c12`, the IC50 is greater than 300 µg/mL in assay [2]; 7.8 µg/mL (≈ 28.6 µM) in assay [5]; 9.1 µg/mL (≈ 33.3 µM) in assay [7]; greater than 300 µg/mL in assay [8]; 27 µg/mL (≈ 98.8 µM) in assay [9]. This compound had a Symptom initiation in assay [10] of 15%. This compound yielded an Animal death in assay [11] of 20%.

Regarding `Nc1ncnc2c1ncn2[C@@H]1O[C@H](COP(=O)(O)O)[C@@H](OP(=O)(O)COCCn2cnc3ncnc(N)c32)[C@H]1O`, the IC50 in assay [2] was greater than 300 µg/mL; in assay [5], 5.9 µg/mL (≈ 9.79 µM); in assay [7] it was 6.4 µg/mL (≈ 10.6 µM); in [8], 298 µg/mL (≈ 495 µM); in assay [9] it was 17 µg/mL (≈ 28.2 µM). In addition, the Animal death in assay [4] and in assay [6] was greater than 21% each time. Further, the figures for the Symptom initiation in assay [4] and in assay [6] were greater than 21% and 16%, respectively.

`Nc1nc2c(ncn2CCOCP(=O)(O)O)c(=O)[nH]1` [GS-438]: the IC50 in assay [2] is 12 µg/mL (≈ 41.5 µM); in [5] it was 16 µg/mL (≈ 55.3 µM); in assay [7] it was 18 µg/mL (≈ 62.2 µM); in [8], 16 µg/mL (≈ 55.3 µM); in [9], 0.19 µg/mL (≈ 0.657 µM).

For `Nc1ncnc2c1ncn2[C@@H]1O[C@H](CO)[C@@H](O)[C@@H]1O` [VIDARABINE], in [12], the “Relative Vmax” value is listed as less than 3.

As to `Nc1ncnc2ncn(COCCO)c12`, the Animal death in [10] is reported as greater than 21%. In assay [11], this compound showed an Animal death greater than 21% and a Symptom initiation greater than 21%. In assay [12], the “Relative Vmax” value is given as less than 3.

Regarding `COC1=C(OC)/C(=C/COP(=O)(O)OC[C@H]2O[C@@H](n3cnc4c(N)ncnc43)[C@H](O)[C@@H]2OP(=O)(O)COCCn2cnc3ncnc(N)c32)OC1=O`, in assay [1], the Ki is greater than 800 µM. Also, the IC50 is greater than 300 µg/mL in assay [2]; 4.9 µg/mL (≈ 6.36 µM) in assay [5]; 4.2 µg/mL (≈ 5.45 µM) in assay [7]; greater than 300 µg/mL in [8]; 13 µg/mL (≈ 16.9 µM) in assay [9]. In addition, the Animal death in [3], in [4] and in assay [6] was greater than 21% in each case. In addition, the Symptom initiation in assay [3] and in assay [4] was greater than 21% in each case.

For `Nc1ncnc2c1ncn2CCOCP(=O)(O)O` [ADEFOVIR], the IC50 is 285 µg/mL (≈ 1040 µM) in [2]; 4.1 µg/mL (≈ 15 µM) in assay [5]; 3.8 µg/mL (≈ 13.9 µM) in [7]; 274 µg/mL (≈ 1000 µM) in assay [8]; 2 µg/mL (≈ 7.32 µM) in assay [9]. For the same compound, the results for the Animal death in [13], in assay [10] and in assay [11] were 17%, greater than 21% and greater than 21%, respectively. Moreover, in [11], the Symptom initiation is on record as greater than 21%.

`Nc1nc2c(ncn2COCCO)c(=O)[nH]1` [ACYCLOVIR] showed an Animal death in assay [3] greater than 21%. In assay [4], this compound returned an Animal death greater than 21% and a Symptom initiation greater than 21%.

For the compound `Nc1ncnc2c1ncn2COCCO`, the “Relative Vmax” value in assay [14] is less than 3.

As usually defined, the Ki is a dissociation constant, usually derived from enzyme kinetics or from competition with a known ligand. As usually defined, the IC50 is the concentration that gives 50% inhibition.
